Experiments:
[1] = target: T1, Aurora kinase C (Homo sapiens) (UniProt Q9UQB9); experiment: Inhibition of AURKC at 1 uM
T1 sequence (whole entry): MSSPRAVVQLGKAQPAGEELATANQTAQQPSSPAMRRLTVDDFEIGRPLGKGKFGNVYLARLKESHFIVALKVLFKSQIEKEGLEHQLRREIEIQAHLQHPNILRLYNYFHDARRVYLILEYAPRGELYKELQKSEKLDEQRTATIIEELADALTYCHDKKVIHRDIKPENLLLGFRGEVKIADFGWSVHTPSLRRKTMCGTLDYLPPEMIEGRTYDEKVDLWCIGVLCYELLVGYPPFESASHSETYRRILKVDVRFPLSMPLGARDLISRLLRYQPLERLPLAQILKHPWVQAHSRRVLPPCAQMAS
Method in brief: (§1)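 Ambit KINOMEscan screen at a single concentration across a 250–400 kinase panel, recorded as percent inhibition. Selectivity was expressed as S(90), the fraction of kinases inhibited >90%.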

[2] = tested on: Mast/stem cell growth factor receptor Kit (Homo sapiens), P10721 [V559D]; experiment: Inhibition of KIT V559D mutant at 1 uM
Chain of Mast/stem cell growth factor receptor Kit (Homo sapiens), P10721 [V559D] (P10721 whole entry V559D): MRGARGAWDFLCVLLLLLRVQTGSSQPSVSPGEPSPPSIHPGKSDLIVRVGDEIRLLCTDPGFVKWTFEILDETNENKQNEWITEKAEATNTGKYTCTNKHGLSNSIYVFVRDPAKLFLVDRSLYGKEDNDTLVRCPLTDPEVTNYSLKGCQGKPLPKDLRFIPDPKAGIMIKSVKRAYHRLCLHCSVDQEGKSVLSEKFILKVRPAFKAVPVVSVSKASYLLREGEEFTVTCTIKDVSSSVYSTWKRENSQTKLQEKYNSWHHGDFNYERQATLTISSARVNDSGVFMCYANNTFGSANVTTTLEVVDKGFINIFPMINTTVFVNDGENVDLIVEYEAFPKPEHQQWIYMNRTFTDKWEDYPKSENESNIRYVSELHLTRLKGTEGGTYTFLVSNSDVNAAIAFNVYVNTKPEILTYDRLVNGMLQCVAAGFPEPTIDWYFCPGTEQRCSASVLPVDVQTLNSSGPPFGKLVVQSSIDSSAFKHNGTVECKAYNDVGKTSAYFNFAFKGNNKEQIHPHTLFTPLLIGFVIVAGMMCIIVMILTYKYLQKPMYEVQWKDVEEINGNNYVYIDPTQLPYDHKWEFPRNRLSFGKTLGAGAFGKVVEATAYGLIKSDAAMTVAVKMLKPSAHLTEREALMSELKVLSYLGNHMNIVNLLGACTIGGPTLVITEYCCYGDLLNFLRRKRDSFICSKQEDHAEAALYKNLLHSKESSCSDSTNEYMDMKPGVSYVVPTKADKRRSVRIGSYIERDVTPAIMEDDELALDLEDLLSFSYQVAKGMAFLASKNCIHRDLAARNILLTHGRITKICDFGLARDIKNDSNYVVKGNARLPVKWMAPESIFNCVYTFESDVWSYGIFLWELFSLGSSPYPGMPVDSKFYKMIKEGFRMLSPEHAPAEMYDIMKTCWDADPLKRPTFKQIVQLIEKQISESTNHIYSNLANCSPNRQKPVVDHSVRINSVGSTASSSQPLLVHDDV
Method in brief: (§2)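 Single-concentration screen on the Ambit KINOMEscan platform, run against a panel of 250–400 kinases. Per-kinase inhibition was also summarized as S(90), the fraction of kinases inhibited by more than 90%.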

[3] = tested on: Mast/stem cell growth factor receptor Kit (Homo sapiens), P10721 [V559D,V654A]; experiment: Inhibition of KIT V559D,V654A mutant at 1 uM; method in brief: as §2
Chain of Mast/stem cell growth factor receptor Kit (Homo sapiens), P10721 [V559D,V654A] (P10721 whole entry V559D/V654A, canonical isoform): as the sequence (P10721 whole entry V559D) above, with V654A counted along it

[4] = target: T2, Phosphatidylinositol 4,5-bisphosphate 3-kinase catalytic subunit delta isoform (Homo sapiens) (UniProt O00329); experiment: Inhibition of PIK3CD at 1 uM
T2 sequence (whole entry): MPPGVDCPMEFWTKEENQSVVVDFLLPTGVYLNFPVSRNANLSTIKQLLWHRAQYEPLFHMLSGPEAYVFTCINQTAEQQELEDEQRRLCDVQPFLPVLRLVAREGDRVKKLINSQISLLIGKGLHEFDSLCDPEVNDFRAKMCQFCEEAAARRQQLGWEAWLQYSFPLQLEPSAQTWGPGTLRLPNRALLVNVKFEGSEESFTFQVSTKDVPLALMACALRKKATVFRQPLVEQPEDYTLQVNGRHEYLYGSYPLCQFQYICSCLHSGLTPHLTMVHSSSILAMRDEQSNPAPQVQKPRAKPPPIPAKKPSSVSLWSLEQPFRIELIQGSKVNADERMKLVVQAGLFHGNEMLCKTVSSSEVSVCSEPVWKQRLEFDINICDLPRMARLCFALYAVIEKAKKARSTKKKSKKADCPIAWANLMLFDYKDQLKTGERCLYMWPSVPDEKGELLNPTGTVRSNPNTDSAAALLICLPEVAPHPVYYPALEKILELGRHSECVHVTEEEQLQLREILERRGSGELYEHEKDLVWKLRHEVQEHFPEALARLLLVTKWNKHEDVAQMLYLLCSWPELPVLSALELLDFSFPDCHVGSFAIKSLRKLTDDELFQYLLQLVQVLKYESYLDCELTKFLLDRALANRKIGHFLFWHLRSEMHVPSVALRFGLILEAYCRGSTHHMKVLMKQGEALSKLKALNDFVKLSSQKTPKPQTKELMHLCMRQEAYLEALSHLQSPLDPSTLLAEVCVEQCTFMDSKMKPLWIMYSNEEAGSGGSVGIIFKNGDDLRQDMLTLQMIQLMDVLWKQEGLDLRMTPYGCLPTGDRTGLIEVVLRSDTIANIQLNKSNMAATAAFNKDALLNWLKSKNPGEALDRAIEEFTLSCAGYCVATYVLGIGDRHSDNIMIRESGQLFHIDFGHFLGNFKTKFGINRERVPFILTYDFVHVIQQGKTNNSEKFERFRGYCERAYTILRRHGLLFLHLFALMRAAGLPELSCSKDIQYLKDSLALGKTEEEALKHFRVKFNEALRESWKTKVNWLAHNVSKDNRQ

[5] = target: Tyrosine-protein kinase JAK1 (Homo sapiens) (UniProt P23458); experiment: Inhibition of JAK1 JH2 pseudokinase domain at 1 uM; method in brief: as §2
[6] = target: Myosin light chain kinase 2, skeletal/cardiac muscle (Homo sapiens) (UniProt Q9H1R3); experiment: Inhibition of MYLK2 at 1 uM
[7] = target: Mitogen-activated protein kinase 10 (Homo sapiens) (UniProt P53779); experiment: Inhibition of JNK3 at 1 uM; method in brief: as §2
[8] = target: Serine/threonine-protein kinase PAK 5 (Homo sapiens) (UniProt Q9P286); experiment: Inhibition of PAK7 at 1 uM
[9] = target: Mitogen-activated protein kinase 14 (Homo sapiens) (UniProt Q16539); experiment: Inhibition of p38-alpha at 1 uM
[10] = target: Proto-oncogene tyrosine-protein kinase ROS (Homo sapiens) (UniProt P08922); experiment: Inhibition of ROS1 at 1 uM; method in brief: as §2
Chain of Proto-oncogene tyrosine-protein kinase ROS (Homo sapiens) (P08922 whole entry): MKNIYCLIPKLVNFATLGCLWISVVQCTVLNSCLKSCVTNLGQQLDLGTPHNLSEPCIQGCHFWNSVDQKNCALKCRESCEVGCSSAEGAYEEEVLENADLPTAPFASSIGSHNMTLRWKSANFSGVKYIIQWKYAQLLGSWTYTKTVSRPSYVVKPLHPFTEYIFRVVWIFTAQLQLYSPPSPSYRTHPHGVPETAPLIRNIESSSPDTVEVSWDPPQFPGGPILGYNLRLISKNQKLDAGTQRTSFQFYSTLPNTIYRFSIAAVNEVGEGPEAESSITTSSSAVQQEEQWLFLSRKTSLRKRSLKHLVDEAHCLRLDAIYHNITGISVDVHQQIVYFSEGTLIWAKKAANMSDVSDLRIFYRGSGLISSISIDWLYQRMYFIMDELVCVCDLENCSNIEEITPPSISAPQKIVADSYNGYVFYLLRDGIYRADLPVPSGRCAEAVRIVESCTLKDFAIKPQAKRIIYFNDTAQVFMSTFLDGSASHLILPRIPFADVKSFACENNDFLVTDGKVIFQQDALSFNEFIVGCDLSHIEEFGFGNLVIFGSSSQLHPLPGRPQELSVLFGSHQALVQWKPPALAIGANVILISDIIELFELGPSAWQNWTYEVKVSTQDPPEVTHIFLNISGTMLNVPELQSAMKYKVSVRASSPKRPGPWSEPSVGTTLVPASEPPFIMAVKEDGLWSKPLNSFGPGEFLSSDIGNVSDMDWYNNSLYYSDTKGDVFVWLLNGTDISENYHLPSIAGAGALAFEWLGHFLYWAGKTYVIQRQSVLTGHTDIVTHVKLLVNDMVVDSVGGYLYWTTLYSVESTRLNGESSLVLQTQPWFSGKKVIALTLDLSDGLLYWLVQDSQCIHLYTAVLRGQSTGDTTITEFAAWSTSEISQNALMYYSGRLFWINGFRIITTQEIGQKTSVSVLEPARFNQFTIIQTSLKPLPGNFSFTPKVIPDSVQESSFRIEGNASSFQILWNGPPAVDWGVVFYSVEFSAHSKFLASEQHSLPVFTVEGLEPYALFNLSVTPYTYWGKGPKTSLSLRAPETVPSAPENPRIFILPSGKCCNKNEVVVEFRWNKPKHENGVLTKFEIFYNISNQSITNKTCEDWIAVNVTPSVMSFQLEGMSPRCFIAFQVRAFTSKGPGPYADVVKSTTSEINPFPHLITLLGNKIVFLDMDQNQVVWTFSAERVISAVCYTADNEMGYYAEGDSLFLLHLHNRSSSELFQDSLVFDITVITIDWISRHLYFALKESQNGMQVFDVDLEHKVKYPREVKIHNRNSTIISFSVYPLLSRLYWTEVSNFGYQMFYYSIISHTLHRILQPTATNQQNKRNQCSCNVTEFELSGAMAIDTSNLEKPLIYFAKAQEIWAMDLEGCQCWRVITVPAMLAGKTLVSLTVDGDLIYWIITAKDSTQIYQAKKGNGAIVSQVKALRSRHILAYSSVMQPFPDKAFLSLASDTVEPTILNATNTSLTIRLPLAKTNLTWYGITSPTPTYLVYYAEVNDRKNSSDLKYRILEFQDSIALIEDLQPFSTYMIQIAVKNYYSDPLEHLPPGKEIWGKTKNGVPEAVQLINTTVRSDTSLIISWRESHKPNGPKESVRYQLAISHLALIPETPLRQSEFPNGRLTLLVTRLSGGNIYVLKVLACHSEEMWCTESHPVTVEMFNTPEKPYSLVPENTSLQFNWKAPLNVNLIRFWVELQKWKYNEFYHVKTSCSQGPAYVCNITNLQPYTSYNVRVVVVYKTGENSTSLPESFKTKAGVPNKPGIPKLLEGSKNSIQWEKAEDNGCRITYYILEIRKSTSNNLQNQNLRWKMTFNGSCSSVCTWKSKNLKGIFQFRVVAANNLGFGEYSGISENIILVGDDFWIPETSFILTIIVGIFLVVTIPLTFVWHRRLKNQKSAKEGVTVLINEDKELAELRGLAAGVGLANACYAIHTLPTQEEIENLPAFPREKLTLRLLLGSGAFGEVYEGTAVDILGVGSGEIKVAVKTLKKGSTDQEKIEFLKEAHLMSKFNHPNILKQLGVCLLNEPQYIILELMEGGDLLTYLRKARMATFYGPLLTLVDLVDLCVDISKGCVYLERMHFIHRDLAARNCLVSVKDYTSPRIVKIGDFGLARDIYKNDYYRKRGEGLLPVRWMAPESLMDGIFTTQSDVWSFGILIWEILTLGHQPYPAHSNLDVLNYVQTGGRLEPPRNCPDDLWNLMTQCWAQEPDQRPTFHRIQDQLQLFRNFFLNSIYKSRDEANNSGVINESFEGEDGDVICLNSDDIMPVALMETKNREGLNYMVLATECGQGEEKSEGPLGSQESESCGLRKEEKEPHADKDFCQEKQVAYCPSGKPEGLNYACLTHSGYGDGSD

[11] = target: T3, Testis-specific serine/threonine-protein kinase 1 (Homo sapiens) (UniProt Q9BXA7); experiment: Inhibition of TSSK1B at 1 uM
T3 sequence (whole entry): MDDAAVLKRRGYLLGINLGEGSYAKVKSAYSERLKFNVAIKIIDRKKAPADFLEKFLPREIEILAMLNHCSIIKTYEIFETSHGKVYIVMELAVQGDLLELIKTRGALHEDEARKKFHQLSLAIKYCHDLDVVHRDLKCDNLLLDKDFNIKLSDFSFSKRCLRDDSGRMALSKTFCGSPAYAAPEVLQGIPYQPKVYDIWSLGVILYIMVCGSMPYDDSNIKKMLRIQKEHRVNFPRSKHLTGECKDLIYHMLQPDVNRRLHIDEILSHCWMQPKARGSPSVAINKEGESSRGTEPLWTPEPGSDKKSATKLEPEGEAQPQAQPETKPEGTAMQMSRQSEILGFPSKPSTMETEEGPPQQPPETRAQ

[12] = target: Aurora kinase B (Homo sapiens) (UniProt Q96GD4); experiment: Inhibition of AURKB at 1 uM; method in brief: as §1
Chain of Aurora kinase B (Homo sapiens) (Q96GD4 whole entry): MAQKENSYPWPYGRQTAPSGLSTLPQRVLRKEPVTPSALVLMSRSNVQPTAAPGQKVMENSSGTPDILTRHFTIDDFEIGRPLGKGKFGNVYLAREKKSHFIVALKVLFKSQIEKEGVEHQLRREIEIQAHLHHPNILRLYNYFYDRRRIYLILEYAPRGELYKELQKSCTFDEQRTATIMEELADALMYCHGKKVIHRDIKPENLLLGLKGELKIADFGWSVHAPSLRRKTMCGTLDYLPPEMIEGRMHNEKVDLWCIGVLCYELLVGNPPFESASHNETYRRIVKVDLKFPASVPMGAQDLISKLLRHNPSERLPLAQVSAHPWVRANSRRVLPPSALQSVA

[13] = target: Tyrosine-protein kinase ABL1 (Homo sapiens) (UniProt P00519); experiment: Inhibition of ABL1 at 1 uM; method in brief: as §1
Chain of Tyrosine-protein kinase ABL1 (Homo sapiens) (P00519 whole entry): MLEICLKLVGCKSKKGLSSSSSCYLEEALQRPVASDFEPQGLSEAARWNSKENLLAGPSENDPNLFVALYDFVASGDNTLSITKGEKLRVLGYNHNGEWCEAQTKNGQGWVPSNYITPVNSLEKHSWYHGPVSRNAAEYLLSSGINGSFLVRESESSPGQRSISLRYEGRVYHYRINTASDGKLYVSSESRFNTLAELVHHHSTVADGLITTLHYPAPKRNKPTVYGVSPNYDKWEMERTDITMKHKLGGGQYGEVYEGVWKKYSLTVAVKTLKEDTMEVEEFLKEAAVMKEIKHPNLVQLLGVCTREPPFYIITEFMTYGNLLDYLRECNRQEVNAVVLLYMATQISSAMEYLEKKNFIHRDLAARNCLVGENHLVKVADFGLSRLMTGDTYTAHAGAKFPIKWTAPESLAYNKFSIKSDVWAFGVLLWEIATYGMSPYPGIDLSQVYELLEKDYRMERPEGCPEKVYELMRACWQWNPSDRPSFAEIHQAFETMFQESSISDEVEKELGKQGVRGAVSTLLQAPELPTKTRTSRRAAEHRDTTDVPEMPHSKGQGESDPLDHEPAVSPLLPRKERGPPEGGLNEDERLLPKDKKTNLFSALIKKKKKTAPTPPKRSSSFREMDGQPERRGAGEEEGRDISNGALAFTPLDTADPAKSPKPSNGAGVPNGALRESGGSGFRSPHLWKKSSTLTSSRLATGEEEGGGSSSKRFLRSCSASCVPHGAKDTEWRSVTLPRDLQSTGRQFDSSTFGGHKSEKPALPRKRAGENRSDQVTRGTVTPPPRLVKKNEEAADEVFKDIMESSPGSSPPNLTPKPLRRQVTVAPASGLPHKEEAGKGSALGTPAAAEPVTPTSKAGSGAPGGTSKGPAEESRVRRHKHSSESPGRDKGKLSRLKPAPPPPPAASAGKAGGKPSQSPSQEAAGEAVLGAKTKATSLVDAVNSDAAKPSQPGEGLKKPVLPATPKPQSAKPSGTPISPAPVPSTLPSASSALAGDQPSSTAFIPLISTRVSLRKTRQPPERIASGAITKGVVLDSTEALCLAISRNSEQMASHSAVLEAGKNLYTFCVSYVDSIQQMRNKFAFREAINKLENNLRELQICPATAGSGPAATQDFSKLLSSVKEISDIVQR

SMILES	inhibition [1] [%]	inhibition [2] [%]	inhibition [3] [%]	inhibition [4] [%]	inhibition [5] [%]	inhibition [6] [%]	inhibition [7] [%]	inhibition [8] [%]	inhibition [9] [%]	inhibition [10] [%]	inhibition [11] [%]	inhibition [12] [%]	inhibition [13] [%]
CC(=O)N1CCN(c2cc(-c3cnc4c(c3)N(Cc3cc(Cl)ccc3C(F)(F)F)CCN4)ccn2)CC1	89	< 50	< 50	< 50	< 50	< 50	< 50	< 50	< 50	79	< 50	< 50	< 50
CN1CCN(c2ccc(-c3cnc4c(c3)N(Cc3cc(Cl)ccc3C(F)(F)F)CCN4)cn2)CC1	< 50	< 50	< 50	< 50	< 50	< 50	< 50	< 50	< 50	72	< 50	< 50	< 50
CN1CCN(c2ccc(-c3cnc4c(c3)N(Cc3cc(F)ccc3F)CCN4)cn2)CC1	< 50	< 50	< 50	< 50	< 50	< 50	< 50	< 50	< 50	67.5	< 50	< 50	59
CN1CCN(c2ccc(-c3cnc4c(c3)N(Cc3cc(Cl)ccc3Cl)CCN4)cn2)CC1	< 50	82	< 50	< 50	< 50	< 50	< 50	< 50	< 50	< 50	< 50	< 50	< 50
CN1CCN(c2ccc(-c3cnc4c(c3)N(Cc3c(F)ccc(F)c3Cl)CCN4)cn2)CC1	< 50	69	< 50	< 50	< 50	< 50	< 50	< 50	< 50	73	< 50	< 50	84
FC(F)(F)c1ccc(Cl)cc1CN1CCNc2ncc(-c3ccnc(N4CCNCC4)c3)cc21	92	97	< 50	< 50	< 50	< 50	< 50	< 50	< 50	92	< 50	76	< 50

Continued, values first:

inhibition [1] [%]	inhibition [2] [%]	inhibition [3] [%]	inhibition [4] [%]	inhibition [5] [%]	inhibition [6] [%]	inhibition [7] [%]	inhibition [8] [%]	inhibition [9] [%]	inhibition [10] [%]	inhibition [11] [%]	inhibition [12] [%]	inhibition [13] [%]	SMILES
< 50	< 50	< 50		< 50	< 50	< 50	< 50	< 50	66.7		< 50	< 50	O=C(O)c1ccc(-c2cnc3c(c2)N(Cc2cc(Cl)ccc2C(F)(F)F)CCN3)cc1
< 50	< 50	< 50		< 50	< 50	< 50	< 50	< 50	< 50		< 50	< 50	O=C(c1ccc(-c2cnc3c(c2)N(Cc2cc(Cl)ccc2C(F)(F)F)CCN3)cc1)N1CCCCC1
79.5	< 50	< 50		< 50	< 50	< 50	< 50	< 50	78.2		< 50	< 50	COC1CCN(C(=O)c2ccc(-c3cnc4c(c3)N(Cc3cc(Cl)ccc3C(F)(F)F)CCN4)cc2)CC1
96.9	91.9	< 50		< 50	< 50	< 50	< 50	< 50	80.7		< 50	< 50	O=C(c1ccc(-c2cnc3c(c2)N(Cc2cc(Cl)ccc2C(F)(F)F)CCN3)cc1)N1CCC(N2CCCC2)CC1
